Laboratory results reported in ChEMBL document CHEMBL1140433, “Design, synthesis, and evaluation of pharmacological properties of cinnamic derivatives as antiatherogenic agents” (2005).

Key:
Assay type in all cases: functional, Homo sapiens
HMEC [1] = experiment: Ability to inhibit HMEC1-mediated LDL oxidation at 10 uM evaluated by TBARS formation in the presence of copper; set-up: scale not given: the % may be the effect or the level left
How it was run: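 Human plasma LDL (100 µg apoB/mL) was incubated with subconfluent HMEC-1 in serum-free RPMI-1640 with 1 µM Cu2+ for 6 h at 37 °C. Cells had been serum-starved for 24 h. Compound was added in DMSO just before oxidation, in duplicate. TBARS in the medium were measured fluorimetrically (Yagi), as % of cell-oxidized LDL without antioxidant. Mean of four determinations.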

HMEC [2] = experiment: Cytotoxic effect of LDL oxidized by HMEC1 cells at 10 uM by MTT assay expressed as percentage of viability in unstimulated control
How it was run: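 LDL (100 µg apoB/mL) was first oxidized by HMEC-1 for 6 h in RPMI with 1 µM Cu2+ and compound at 10 µM. This LDL then stayed on serum-starved HMEC-1 for a 24 h pulse. Viability was read by MTT as % of control cells in fresh RPMI without LDL or antioxidant. Mean of four determinations.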

HMEC [3] = experiment: Ability to inhibit HMEC1-mediated LDL oxidation at 10 uM evaluated by TBARS formation in the absence of copper; set-up: scale not given: the % may be the effect or the level left
HMEC [4] = experiment: Ability to inhibit HMEC1-mediated LDL oxidation at 100 uM evaluated by TBARS formation in the absence of copper; set-up: scale not given: the % may be the effect or the level left

SMILES | Activity (HMEC [1]) | Activity (HMEC [2]) | Activity (HMEC [3]) | Activity (HMEC [4])
CCOP(=O)(O)/C=C/c1ccc(O)c(OC)c1 | 52.7% | 21.7% | – | –
CCOP(=O)(O)/C=C/c1cc(OC)c(O)c(OC)c1 | 16% | 45% | – | –
CCOP(=O)(O)/C=C/c1ccc(O)cc1 | 101% | 13.3% | – | –
COc1ccc(/C=C/C(=O)Nc2ccccn2)cc1OC | 100% | 20.7% | – | –
COc1cc(/C=C/C(=O)SCCNC(C)=O)cc(OC)c1O | 12.7% | 88.7% | 18% | 8%
CCOP(=O)(/C=C/c1cc(OC)c(O)c(OC)c1)OCC | 13% | 81% | – | –
COc1cc(/C=C/C(=O)SCCNC(C)=O)ccc1O | 40.3% | 69.3% | – | –
CCOP(=O)(/C=C/c1ccc(O)c(OC)c1)OCC | 32.3% | 75.7% | – | –
CCOP(=O)(/C=C/c1ccc(O)cc1)OCC | 77.6% | 65.3% | – | –
COc1ccc(/C=C/C(=O)SCCNC(C)=O)cc1 | 109% | 21.7% | – | –
COc1cc(/C=C/C(=O)NCCc2c[nH]c3ccccc23)ccc1O | 9.6% | 93.6% | – | –
COc1cccc(/C=C/C(=O)Nc2ccccn2)c1 | 61.3% | 48.7% | – | –
CC(=O)NCCSC(=O)/C=C/c1ccc(O)cc1 | 95.6% | 22.6% | – | –
Cc1c(C)c2c(c(C)c1O)CC[C@@](C)(CCC[C@H](C)CCC[C@H](C)CCCC(C)C)O2 [ALPHA-TOCOPHEROL] | 55% | 29% | – | –
CC(C)(Sc1cc(C(C)(C)C)c(O)c(C(C)(C)C)c1)Sc1cc(C(C)(C)C)c(O)c(C(C)(C)C)c1 [PROBUCOL] | 10% | 92% | – | –
